# Measurements: ChEMBL document CHEMBL4007422 (J Med Chem, 2017)
# Assays:
# D(3) dopamine receptor = D(3) dopamine receptor (Rattus norvegicus, UniProt P19020); test: Displacement of [3H] 7-OH DPAT from recombinant rat dopamine D3 receptor expressed in CHO cells after 60 mins; assay type: cell-based
# [1] = Oral bioavailability in Wistar rat at 10 mg/kg by LC-MS/MS analysis; assay type: ADME, organism-based; conditions: Wistar, in vivo
# [2] = AUC (0 to t) in Wistar rat at 10 mg/kg, po by LC-MS/MS analysis; assay type: ADME, organism-based; conditions: Wistar, in vivo
# [3] = Protein binding in rat plasma at 1 uM after 6 hrs by LC-MS/MS based rapid equilibrium dialysis method; assay type: ADME, cell-free; conditions: read-out: PPB
# In short: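 Plasma protein binding in rat, dog and human plasma determined by equilibrium dialysis.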
# [4] = biological target: Voltage-gated inwardly rectifying potassium channel KCNH2 (Homo sapiens, UniProt Q12809); test: Inhibition of astemizole binding to human ERG
# In short: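 hERG channel binding assessed as displacement in an astemizole binding assay.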
# Cytochrome P450 2D6 = Cytochrome P450 2D6 (Homo sapiens, UniProt P10635); test: Inhibition of CYP2D6 in human liver microsomes in presence of NADPH by LC-MS/MS analysis
# [5] = biological target: Alpha-2A adrenergic receptor (Homo sapiens) (UniProt P08913); conditions: 1 uM
# Salmonella typhimurium = test: Mutagenicity in Salmonella typhimurium TA98 in absence of metabolic activation; assay type: toxicity; conditions: salmonella enterica subsp. enterica serovar typhimurium
# [6] = Clearance in Beagle dog at 3 mg/kg, iv; assay type: ADME, organism-based, Canis lupus familiaris; conditions: in vivo
# Chain of D(3) dopamine receptor (P19020 whole entry): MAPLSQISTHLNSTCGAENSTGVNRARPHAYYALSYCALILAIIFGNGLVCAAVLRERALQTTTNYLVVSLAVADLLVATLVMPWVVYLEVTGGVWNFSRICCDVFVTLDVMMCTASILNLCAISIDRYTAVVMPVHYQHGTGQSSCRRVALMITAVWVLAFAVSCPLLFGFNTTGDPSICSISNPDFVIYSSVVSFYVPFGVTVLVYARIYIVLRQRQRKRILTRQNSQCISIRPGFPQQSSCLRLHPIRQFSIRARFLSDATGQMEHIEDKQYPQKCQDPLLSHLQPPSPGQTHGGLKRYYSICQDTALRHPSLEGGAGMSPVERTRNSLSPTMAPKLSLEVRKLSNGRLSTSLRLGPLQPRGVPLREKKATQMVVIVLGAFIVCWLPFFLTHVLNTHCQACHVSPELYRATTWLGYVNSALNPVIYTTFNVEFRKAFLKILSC
# Chain of Alpha-2A adrenergic receptor (Homo sapiens) (P08913 whole entry): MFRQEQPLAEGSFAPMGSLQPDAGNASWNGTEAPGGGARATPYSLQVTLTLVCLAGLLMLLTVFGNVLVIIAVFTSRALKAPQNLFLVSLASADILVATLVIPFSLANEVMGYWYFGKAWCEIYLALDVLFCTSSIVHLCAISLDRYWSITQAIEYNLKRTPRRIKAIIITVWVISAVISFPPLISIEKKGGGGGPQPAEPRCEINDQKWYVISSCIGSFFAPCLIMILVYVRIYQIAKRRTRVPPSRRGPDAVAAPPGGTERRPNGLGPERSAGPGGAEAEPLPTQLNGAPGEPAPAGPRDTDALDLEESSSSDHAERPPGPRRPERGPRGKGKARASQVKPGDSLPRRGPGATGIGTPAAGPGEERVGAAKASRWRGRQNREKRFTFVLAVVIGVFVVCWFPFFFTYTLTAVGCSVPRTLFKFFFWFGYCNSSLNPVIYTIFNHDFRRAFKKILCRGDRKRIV
# Chain of Cytochrome P450 2D6 (P10635 whole entry): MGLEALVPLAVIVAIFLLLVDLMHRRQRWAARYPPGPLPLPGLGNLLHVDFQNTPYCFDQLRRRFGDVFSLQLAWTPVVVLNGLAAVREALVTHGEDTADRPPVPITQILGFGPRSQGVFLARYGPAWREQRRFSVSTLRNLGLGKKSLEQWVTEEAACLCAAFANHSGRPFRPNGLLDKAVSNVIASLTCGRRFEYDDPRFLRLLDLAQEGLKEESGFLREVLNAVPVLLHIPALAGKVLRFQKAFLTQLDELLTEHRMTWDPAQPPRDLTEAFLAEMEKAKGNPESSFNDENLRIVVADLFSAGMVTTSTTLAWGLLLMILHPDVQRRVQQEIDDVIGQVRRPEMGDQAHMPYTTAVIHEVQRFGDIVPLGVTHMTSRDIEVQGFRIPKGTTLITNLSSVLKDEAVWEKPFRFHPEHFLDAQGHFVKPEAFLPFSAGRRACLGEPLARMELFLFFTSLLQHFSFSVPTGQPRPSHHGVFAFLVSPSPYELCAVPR
# Chain of Voltage-gated inwardly rectifying potassium channel KCNH2 (Q12809 whole entry): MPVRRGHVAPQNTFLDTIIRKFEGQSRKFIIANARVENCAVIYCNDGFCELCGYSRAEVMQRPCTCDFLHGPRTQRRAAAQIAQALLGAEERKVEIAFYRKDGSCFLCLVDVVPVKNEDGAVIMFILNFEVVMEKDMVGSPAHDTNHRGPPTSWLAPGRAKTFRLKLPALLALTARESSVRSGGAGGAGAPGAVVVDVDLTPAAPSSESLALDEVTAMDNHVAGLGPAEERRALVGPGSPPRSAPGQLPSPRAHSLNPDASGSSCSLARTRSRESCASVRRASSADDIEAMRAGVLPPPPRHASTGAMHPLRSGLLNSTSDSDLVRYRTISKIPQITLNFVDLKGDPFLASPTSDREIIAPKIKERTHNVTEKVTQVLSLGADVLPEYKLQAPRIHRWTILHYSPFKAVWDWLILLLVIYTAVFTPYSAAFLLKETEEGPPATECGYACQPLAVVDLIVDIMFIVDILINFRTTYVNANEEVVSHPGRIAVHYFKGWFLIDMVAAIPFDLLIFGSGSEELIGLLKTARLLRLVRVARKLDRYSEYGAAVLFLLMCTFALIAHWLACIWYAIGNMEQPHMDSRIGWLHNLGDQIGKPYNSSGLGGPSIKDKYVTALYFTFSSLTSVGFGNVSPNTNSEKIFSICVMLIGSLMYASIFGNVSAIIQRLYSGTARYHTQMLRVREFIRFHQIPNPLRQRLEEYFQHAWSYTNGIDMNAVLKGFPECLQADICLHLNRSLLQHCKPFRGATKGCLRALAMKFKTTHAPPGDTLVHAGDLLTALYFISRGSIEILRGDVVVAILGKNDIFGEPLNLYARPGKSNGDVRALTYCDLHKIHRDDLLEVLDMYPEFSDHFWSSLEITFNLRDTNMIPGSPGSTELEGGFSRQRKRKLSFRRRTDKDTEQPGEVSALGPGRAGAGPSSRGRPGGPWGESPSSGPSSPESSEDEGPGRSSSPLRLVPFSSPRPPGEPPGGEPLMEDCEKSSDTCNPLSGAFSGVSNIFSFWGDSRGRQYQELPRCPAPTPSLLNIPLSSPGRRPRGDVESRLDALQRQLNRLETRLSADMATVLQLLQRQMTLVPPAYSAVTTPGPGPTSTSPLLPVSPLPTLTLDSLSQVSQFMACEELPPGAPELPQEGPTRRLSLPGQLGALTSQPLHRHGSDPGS
structure (smiles),measurement,setting,value
COc1ccc2c(c1)c(CN1CCN(C)CC1)cn2S(=O)(=O)c1ccccc1Br.CS(=O)(=O)O.O,Ki,D(3) dopamine receptor,0.616 µM
same,bioavailability,[1],24.9%
same,AUC(0-t),[2],0.784 µg·h/mL
same,"fraction unbound at 6 h, 1 µM",[3],0.01
same,inhibition (INH),[4],Not Active
same,IC50,Cytochrome P450 2D6,13.2 µM
same,inhibition,[5],> 50%
same,Activity,Salmonella typhimurium,Non-Toxic
same,clearance,[6],2.78 L/h/kg
